Tn6 DDE FP: inhibitors of Tn6 peptide binding to human fibrin DD(E). P02675. Fibrin DD(E) TRITC-Tn6 fluorescence polarization displacement. inhibition, % at 8.3 µM. 370,000 compounds, 0.21% hits. AID 720509;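 active = inhibition above a per-campaign cutoff: mean of compounds within control limits plus 3 SD, cut at about 15% in these data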
Target sequence (P02675 whole entry, looked up): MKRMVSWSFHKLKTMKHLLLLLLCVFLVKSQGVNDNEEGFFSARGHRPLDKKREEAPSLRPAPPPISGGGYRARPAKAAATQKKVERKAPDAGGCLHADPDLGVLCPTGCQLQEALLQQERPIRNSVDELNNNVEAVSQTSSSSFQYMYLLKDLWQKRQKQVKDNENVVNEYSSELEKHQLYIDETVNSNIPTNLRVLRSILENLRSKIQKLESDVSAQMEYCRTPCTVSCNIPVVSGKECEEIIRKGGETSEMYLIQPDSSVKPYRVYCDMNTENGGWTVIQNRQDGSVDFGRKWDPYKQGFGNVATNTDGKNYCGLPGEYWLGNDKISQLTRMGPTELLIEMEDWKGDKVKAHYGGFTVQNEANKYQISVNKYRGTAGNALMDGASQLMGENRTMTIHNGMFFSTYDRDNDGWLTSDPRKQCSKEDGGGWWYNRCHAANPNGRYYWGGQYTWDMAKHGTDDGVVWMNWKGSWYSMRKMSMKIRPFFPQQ
ARNT-TACC3 inh: ARNT/TACC3 interaction disruption; AID 623870; inhibition, % at 9.99 µM; AlphaScreen His-ARNT PAS-B/GST-TACC3 binding, luminescence; TACC3 fragment carries E629A point mutation; Q9Y6A5; 390,000 compounds, 0.66% hits;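 active = mean inhibition of replicates at least 50% and at least half of replicates each reaching 50%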
CAL PDZ FP-1: CAL PDZ (human) peptide binding inhibition. Q9HD26. AID 602252. inhibition, % at 24.9 µM. 300,000 compounds, 0.92% hits. purified CAL PDZ, TMR-peptide fluorescence polarization, 1 h;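 active = mean inhibition of at least 30% with at least half of replicates also reaching 30%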
GRK2 aptamer HTS: human GRK2 inhibition via aptamer displacement | bead flow cytometry, FAM-aptamer displacement from GRK2 | inhibition of aptamer binding, % at 10 µM | 330,000 compounds, 0.59% hits | AID 488847;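 active = inhibition of aptamer binding above 40%, roughly 3 SD of noise, on plates passing a quality check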;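 note: median bead fluorescence of bound FAM aptamer so fluorescent compounds give negative values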
CAL PDZ FP-2: blocks peptide binding to human CAL PDZ domain. Q9HD26. purified CAL PDZ, TMR-peptide fluorescence polarization, 1 h. inhibition, % at 20 µM. 330,000 compounds, 0.02% hits;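 active = highest replicate inhibition of at least 40%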
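Test system: purified CerCALP PDZ construct; Compound dosing: one concentration, 20 µM compound; Also added: TMR-labelled reporter peptide T*-PRC34 bound in PDZ groove; Read-out: inhibition from polarization loss; Controls: unlabelled peptide and DMSO controls; Signal: FP readout, S and P plane fluorescence; Incubation: 1 h at RT.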
Tn7 DDE FP: inhibitors of Tn7 peptide binding to human fibrin DD(E). P02675. FP displacement of FITC-Tn7 peptide from fibrin DD(E); 0% = median of compound wells per plate. inhibition, % at 8.3 µM. 370,000 compounds, 0.13% hits. AID 720508;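 active = inhibition above the mean of compounds falling within the control limits plus 3 SD of them, cut at about 14% in these data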
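Test system – human fibrin DD(E) · Times – 10 min preincubation, 3 h with tracer, room temperature · Detection – fluorescence polarization of the labelled Tn7 tracer · Measure – percent inhibition normalized to high-control wells · Benchmarks – high control wells with 10 µM unlabelled Aha-Tn7 peptide (full inhibition) · Repeats – singlicate testing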
DDE Tn6 FP ctr: counter-screen hit for Tn6 peptide-fibrin DD(E) binding disruption. TRITC-Tn6 fluorescence polarization displacement; 0% = median of compound wells, not DMSO. inhibition, % at 8.3 µM. 680 compounds, 2% hits. AID 720621. shares compounds with Tn6 DDE FP;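 active = inhibition above the mean of test compounds lying between the control limits plus 3 SD of those, cut at about 14% in these data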
DDE Tn6 confirm: confirmation of inhibitors of Tn6 binding to human fibrin DD(E); shares compounds with Tn6 DDE FP; FP displacement of TRITC-Tn6 peptide from DD(E); 0% = per-plate median of test wells; inhibition, % at 8.3 µM; 680 compounds, 10% hits;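 active = inhibition above the mean of compounds lying within the control limits plus 3 SD, cut at about 16% in these data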
Large screens that a line does not name were inactive (follow-up assays come after a bar, where shown). An excerpt weighted towards active compounds, which were near 1.8% of everything screened.

C=CCn1c(=O)c2c(nc3n2CC(C)CN3Cc2ccccc2)n(C)c1=O (stereo not drawn)	Tn6 DDE FP 17 | DDE Tn6 FP ctr inactive | DDE Tn6 confirm inactive
C/C=C/c1ccc([C@@H]2[C@H](CO)N(C(C)=O)[C@H]2CNC(=O)c2ccccc2)cc1	none (no result: Tn6 DDE FP, CAL PDZ FP-1, GRK2 aptamer HTS, CAL PDZ FP-2, Tn7 DDE FP)
Cc1cccc(NC(=O)NCc2ccc3c(c2)cc(C)n3C)c1	Tn6 DDE FP 46.0 (no result: CAL PDZ FP-1) | DDE Tn6 FP ctr inactive | DDE Tn6 confirm inactive
C[C@@H]1CN([C@@H](C)CO)C(=O)c2cccc(NC(=O)c3ccncc3)c2O[C@H]1CN(C)C(=O)Nc1ccc2c(c1)OCO2	none (no result: Tn6 DDE FP, CAL PDZ FP-1, GRK2 aptamer HTS, CAL PDZ FP-2, Tn7 DDE FP)
Cc1cccc(C)c1-n1nnnc1C1(C)CN(S(C)(=O)=O)CC(=O)N1Cc1ccc(F)cc1 (stereo not drawn)	Tn6 DDE FP 16 (no result: ARNT-TACC3 inh, CAL PDZ FP-1, GRK2 aptamer HTS, CAL PDZ FP-2) | DDE Tn6 FP ctr inactive | DDE Tn6 confirm inactive
O=C(Nc1ccc2c(c1)OCO2)c1c[nH]c(=O)n(-c2ccc(F)cc2)c1=O	Tn6 DDE FP 15 | DDE Tn6 FP ctr inactive | DDE Tn6 confirm inactive
O=C(CNc1cc([N+](=O)[O-])ccc1NCCO)Nc1cccc(S(=O)(=O)N2CCCCC2)c1	none
COc1cccc(C2CC(C(F)(F)F)n3nc(C(=O)Nc4c(C)n(C)n(-c5ccccc5)c4=O)cc3N2)c1 (stereo not drawn)	none
COC(=O)c1ccc2c(c1)C(C)(C)C(/C=C/c1ccccc1O)=[N+]2C	Tn6 DDE FP 58.1 (no result: CAL PDZ FP-2) | DDE Tn6 FP ctr inactive | DDE Tn6 confirm inactive
CC(C)CCn1c(=O)c2ccccc2n2c(CN3CCOCC3)nnc12	Tn6 DDE FP 16 | DDE Tn6 FP ctr inactive | DDE Tn6 confirm inactive
C[C@@H]1CN([C@H](C)CO)C(=O)c2cc(C#Cc3ccccc3F)cnc2O[C@@H]1CN(C)C(=O)C1CCC1	none (no result: Tn6 DDE FP, CAL PDZ FP-1, GRK2 aptamer HTS, CAL PDZ FP-2, Tn7 DDE FP)
Cc1ccc(C(=O)Nc2ccc(N3CCN(C(=O)c4cccs4)CC3)cc2)c(Cl)c1	none
Cc1ccccc1CNS(=O)(=O)c1c(C(=O)N2CCCC2)c(C)n(C)c1C	none
Cc1ccc(C(=O)N2[C@@H]3CN(C)C(=O)[C@@]2(Cc2ccccc2)[C@H]2C(=O)N(C)C(=O)[C@@H]32)cc1	Tn6 DDE FP 15.9 (no result: GRK2 aptamer HTS) | DDE Tn6 FP ctr inactive | DDE Tn6 confirm inactive
O=S(=O)(Nc1cccc(-c2cn3cccnc3n2)c1)c1ccc(-c2ccccc2)cc1	Tn6 DDE FP 20 (no result: CAL PDZ FP-1) | DDE Tn6 FP ctr inactive | DDE Tn6 confirm inactive
Cc1cc(-c2n[nH]c(=S)n2N=Cc2cccc(OCc3ccccc3)c2)n[nH]1	none (no result: ARNT-TACC3 inh, CAL PDZ FP-1, GRK2 aptamer HTS, CAL PDZ FP-2)
O=c1ccc2nc3ccccc3sc-2c1	Tn6 DDE FP 19.6 (no result: ARNT-TACC3 inh, CAL PDZ FP-1, GRK2 aptamer HTS, CAL PDZ FP-2) | DDE Tn6 FP ctr inactive | DDE Tn6 confirm inactive
CCOC(=O)[C@@]12CCCC3=C1N(CCC3)C(=O)[C@H]2CC(=O)NCc1ccc(C)o1	none (no result: ARNT-TACC3 inh, CAL PDZ FP-1, GRK2 aptamer HTS, CAL PDZ FP-2)
CN1C(=CC=C2C=C(I)C(=O)C(I)=C2)C(C)(C)c2ccccc21	none (no result: GRK2 aptamer HTS)
CCOc1ccc(C(=O)Nc2cc(-c3nc4ccccc4[nH]3)ccc2C)cc1[N+](=O)[O-]	none (no result: CAL PDZ FP-1)
COc1ccc(CCNC(=O)C(=O)c2c(C)[nH]c3ccccc23)cc1	none
COc1ccc(C(=O)c2ccsc2N)cc1	Tn6 DDE FP 19.3 | DDE Tn6 FP ctr inactive | DDE Tn6 confirm inactive
CCCCC1CC(CSc2ncn[nH]2)OC1=O (stereo not drawn)	Tn6 DDE FP 72 | DDE Tn6 FP ctr inactive | DDE Tn6 confirm inactive
C[C@@H]1CN([C@@H](C)CO)C(=O)Cc2cc(NC(=O)NC3CCCCC3)ccc2O[C@H]1CN(C)C(=O)Nc1ccccc1	none (no result: Tn6 DDE FP, CAL PDZ FP-1, GRK2 aptamer HTS, CAL PDZ FP-2, Tn7 DDE FP)
COc1ccc([C@H]2C[C@@H](n3cc(C4CC4)nn3)[C@H](O)CN2CC2CCCCC2)cc1	none (no result: ARNT-TACC3 inh, CAL PDZ FP-1, GRK2 aptamer HTS, CAL PDZ FP-2)
COC(=O)C[C@H]1C[C@@H]2c3cc(NC(=O)C4CCC4)ccc3O[C@@H]2[C@H](CO)O1	none (no result: Tn6 DDE FP, CAL PDZ FP-1, GRK2 aptamer HTS, CAL PDZ FP-2, Tn7 DDE FP)
O=C1CCCC(O)=C1N=Nc1c(Cl)cc(C(F)(F)F)cc1Cl	Tn6 DDE FP 43.2 | DDE Tn6 FP ctr inactive | DDE Tn6 confirm inactive
COCC(=O)N(Cc1cc2cc(OC)ccc2[nH]c1=O)c1ccccc1	none (no result: ARNT-TACC3 inh)
COc1ccc(CNS(=O)(=O)c2c(C(=O)N3CCCCC3)c(C)n(C)c2C)cc1	none

Bioassay records as filed in PubChem BioAssay.
